The values below come from ChEMBL document CHEMBL3244241, “Synthesis of cephalotaxine esters and correlation of their structures with antitumor activity” (J Med Chem, 1977).

The subject of series [1] is P388. Put plainly: Antitumor activity against mouse P388 cells allografted in ip dosed DBA/2 mouse administered for 9 days. The class given is functional, organism-based. Put shortly:
(§1)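 P388 lymphocytic leukemia in DBA/2 mice; one intraperitoneal injection per day for 9 days. […] Injection vehicles were water + alcohol, saline + Tween 80, or aqueous 0.5% citric acid. Some tests were duplicated, and 30-day cures were recorded.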

The subject of series [2] is P388. Put plainly: Antitumor activity against mouse P388 cells allografted in DBA/2 mouse at 480 mg/kg/day, ip for 9 days. The class given is functional, organism-based. A digest of the protocol:
as §1

Series [3] has as its system Mus musculus. The series is described as follows: Toxicity in DBA/2 mouse allografted with mouse P388 cells assessed as change in body weight at 5.9 mg/kg/day, ip for 9 days compound administered through water+alcohol vehicle. Type of series: organism-based. The arrangement: route intraperitoneal. The note with it: in vivo, 216 h.
The test system of series [4] is Mus musculus. The series is described as follows: Toxicity in DBA/2 mouse allografted with mouse P388 cells assessed as change in body weight at 4 mg/kg/day, ip for 9 days compound administered through saline vehicle. As to conditions: in vivo, 216 h. The arrangement: route intraperitoneal. Type of series: organism-based.
Series [5] deals with Mus musculus. Put plainly: Toxicity in DBA/2 mouse allografted with mouse P388 cells assessed as change in body weight at 2 mg/kg/day, ip for 9 days compound administered through saline vehicle. The class given is organism-based. The arrangement: route intraperitoneal. The note with it: in vivo, 216 h.
Series [6] concerns P388. The series is described as follows: Antitumor activity against mouse P388 cells allografted in DBA/2 mouse assessed as host survival at 5.9 mg/kg/day, ip for 9 days compound administered through water+alcohol vehicle relative to control. Type of series: functional. The note with it: route intraperitoneal. Put shortly:
(§2)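 P388 lymphocytic leukemia in DBA/2 mice. Dosing was one intraperitoneal injection per day for 9 days in the vehicle stated. […] Duplicate tests were run for some doses.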

Series [7] concerns P388. The series is described as follows: Antitumor activity against mouse P388 cells allografted in DBA/2 mouse assessed as host survival at 4 mg/kg/day, ip for 9 days compound administered through saline vehicle relative to control. The class given is functional. As to conditions: route intraperitoneal. A digest of the protocol: as §2
For series [8], the system named is P388. The series is described as follows: Antitumor activity against mouse P388 cells allografted in DBA/2 mouse assessed as host survival at 2 mg/kg/day, ip for 9 days compound administered through saline vehicle relative to control. The class given is functional. The note with it: route intraperitoneal. A digest of the protocol:
as §2

Series [9] concerns Mus musculus. The series is described as follows: Toxicity in DBA/2 mouse allografted with mouse P388 cells assessed as change in body weight at 20 mg/kg/day, ip for 9 days compound administered through water+alcohol+acetone vehicle. Also on record: route intraperitoneal. The note with it: in vivo, 216 h. Type of series: organism-based. A digest of the protocol: (§3)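 DBA/2 mice bearing P388 lymphocytic leukemia received one intraperitoneal injection per day for 9 days, given in the vehicle named for each test (water/alcohol-based, saline or saline + Tween 80). Toxicity was noted during dosing alongside survival scoring (T/C, treated versus control mean survival time).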

For series [10], the system named is Mus musculus. Put plainly: Toxicity in DBA/2 mouse allografted with mouse P388 cells assessed as change in body weight at 10 mg/kg/day, ip for 9 days compound administered through water+alcohol+acetone vehicle. Also on record: route intraperitoneal. The note with it: in vivo, 216 h. The class given is organism-based. A digest of the protocol: as §3
Series [11] deals with Mus musculus. The series is described as follows: Toxicity in DBA/2 mouse allografted with mouse P388 cells assessed as change in body weight at 4.4 mg/kg/day, ip for 9 days compound administered through water+alcohol vehicle. Type of series: organism-based. The arrangement: route intraperitoneal. The note with it: in vivo, 216 h. Put shortly:
as §3

Series [12] deals with Mus musculus. Put plainly: Toxicity in DBA/2 mouse allografted with mouse P388 cells assessed as change in body weight at 1.9 mg/kg/day, ip for 9 days compound administered through water+alcohol vehicle. The class given is organism-based. As to conditions: in vivo, 216 h. Also on record: route intraperitoneal. A digest of the protocol: as §3
Series [13] relates to P388. The series is described as follows: Antitumor activity against mouse P388 cells allografted in DBA/2 mouse assessed as host survival at 80 mg/kg/day, ip for 9 days compound administered through water+alcohol+acetone vehicle relative to control. Type of series: functional. The note with it: route intraperitoneal. A digest of the protocol:
as §2

Series [14] has as its system P388. Put plainly: Antitumor activity against mouse P388 cells allografted in DBA/2 mouse assessed as host survival at 40 mg/kg/day, ip for 9 days compound administered through water+alcohol+acetone vehicle relative to control. Type of series: functional. The note with it: route intraperitoneal. Put shortly:
as §2

Series [15] has as its system P388. The series is described as follows: Antitumor activity against mouse P388 cells allografted in DBA/2 mouse assessed as host survival at 20 mg/kg/day, ip for 9 days compound administered through water+alcohol+acetone vehicle relative to control. As to conditions: route intraperitoneal. The class given is functional. Put shortly:
as §2

For series [16], the system named is P388. The series is described as follows: Antitumor activity against mouse P388 cells allografted in DBA/2 mouse assessed as host survival at 10 mg/kg/day, ip for 9 days compound administered through water+alcohol+acetone vehicle relative to control. The class given is functional. As to conditions: route intraperitoneal. A digest of the protocol:
as §2

For series [17], the system named is P388. Put plainly: Antitumor activity against mouse P388 cells allografted in DBA/2 mouse assessed as host survival at 4.4 mg/kg/day, ip for 9 days compound administered through water+alcohol vehicle relative to control. The class given is functional. The note with it: route intraperitoneal. Put shortly: as §2
Series [18] deals with P388. Put plainly: Antitumor activity against mouse P388 cells allografted in DBA/2 mouse assessed as host survival at 1.9 mg/kg/day, ip for 9 days compound administered through water+alcohol vehicle relative to control. Type of series: functional. As to conditions: route intraperitoneal. A digest of the protocol:
as §2

The test system of series [19] is Mus musculus. The series is described as follows: Toxicity in DBA/2 mouse allografted with mouse P388 cells assessed as change in body weight at 80 mg/kg/day, ip for 9 days compound administered through water+alcohol+acetone vehicle. The class given is organism-based. Also on record: route intraperitoneal. As to conditions: in vivo, 216 h. A digest of the protocol: as §3

In series [20] the test system is Mus musculus. The series is described as follows: Toxicity in DBA/2 mouse allografted with mouse P388 cells assessed as change in body weight at 40 mg/kg/day, ip for 9 days compound administered through water+alcohol+acetone vehicle. Also on record: route intraperitoneal. Type of series: organism-based. The note with it: in vivo, 216 h. A digest of the protocol: as §3

Series [21] has as its system P388. Put plainly: Antitumor activity against mouse P388 cells allografted in DBA/2 mouse assessed as host survival at 20 mg/kg/day, ip for 9 days compound administered through 0.5% citric acid vehicle. Type of series: functional, organism-based. A digest of the protocol:
as §1

The test system of series [22] is P388. Put plainly: Antitumor activity against mouse P388 cells allografted in DBA/2 mouse assessed as host survival at 20 mg/kg/day, ip for 9 days compound administered through water+alcohol vehicle relative to control. As to conditions: route intraperitoneal. Type of series: functional. A digest of the protocol:
as §2

In series [23] the test system is P388. Put plainly: Antitumor activity against mouse P388 cells allografted in DBA/2 mouse assessed as host survival at 13 mg/kg/day, ip for 9 days compound administered through water+alcohol vehicle relative to control. The class given is functional. The note with it: route intraperitoneal. Put shortly: as §2
The subject of series [24] is P388. Put plainly: Antitumor activity against mouse P388 cells allografted in DBA/2 mouse assessed as host survival at 20 mg/kg/day, ip for 9 days compound administered through saline+Tween 80 vehicle relative to control. Type of series: functional. The note with it: route intraperitoneal. A digest of the protocol: as §2
The subject of series [25] is Mus musculus. The series is described as follows: Toxicity in DBA/2 mouse allografted with mouse P388 cells assessed as change in body weight at 20 mg/kg/day, ip for 9 days compound administered through water+alcohol vehicle. Type of series: organism-based. Also on record: route intraperitoneal. The note with it: in vivo, 216 h. A digest of the protocol:
as §3

Series [26] relates to Mus musculus. Put plainly: Toxicity in DBA/2 mouse allografted with mouse P388 cells assessed as change in body weight at 13 mg/kg/day, ip for 9 days compound administered through water+alcohol vehicle. The note with it: in vivo, 216 h. Type of series: organism-based. The arrangement: route intraperitoneal. A digest of the protocol:
as §3

Series [27] relates to Mus musculus. Put plainly: Toxicity in DBA/2 mouse allografted with mouse P388 cells assessed as change in body weight at 20 mg/kg/day, ip for 9 days compound administered through saline+Tween 80 vehicle. Type of series: organism-based. Also on record: route intraperitoneal. As to conditions: in vivo, 216 h. A digest of the protocol:
as §3

Calls of active or inactive are those of the source. The rule behind the calls is not given here.

Turning to `COC(=O)/C=C(\C)C(=O)O[C@@H]1C(OC)=C[C@]23CCCN2CCc2cc4c(cc2[C@H]13)OCO4`, the outcome in [1] was inactive.

`C=C(CC(=O)OC)C(=O)O[C@@H]1C(OC)=C[C@]23CCCN2CCc2cc4c(cc2[C@H]13)OCO4` (single isomer, unassigned): the outcome in series [2] was inactive.

In general, T/C refers to the ratio of treated to control. For the compound `COC(=O)C[C@](O)(CCC(C)C)C(=O)O[C@@H]1C(OC)=C[C@]23CCCN2CCc2cc4c(cc2[C@H]13)OCO4` [DEOXYHARRINGTONINE], the figures for the Activity in series [3], in series [4] and in series [5] were -0.9 g, 0 g and 0.8 g, respectively. Besides, the T/C was 184% in series [6], 174% in [7] and 126% in [8].

With `COC(=O)/C=C/C(=O)O[C@@H]1C(OC)=C[C@]23CCCN2CCc2cc4c(cc2[C@H]13)OCO4`, the Activity is given as -1 g in series [9]; -1.2 g in [10]; -1.5 g in series [11]; 0.5 g in [12]; -0.7 g in series [19]; -0.9 g in [20]. For the same compound, the T/C in series [13] was 145%; in series [14], 134%; in series [15], 125%; in [16], 136%; in series [17], 147%; in series [18] it was 134%.

Take `CCOC(=O)C(=O)O[C@@H]1C(OC)=C[C@]23CCCN2CCc2cc4c(cc2[C@H]13)OCO4`: the outcome in series [21] was inactive. Moreover, the T/C came to 135% in series [22], 154% in series [23] and 129% in series [24]. Further, the Activity was -0.2 g in series [25], -0.8 g in series [26] and -0.1 g in [27].

For `CCOC(=O)O[C@@H]1C(OC)=C[C@]23CCCN2CCc2cc4c(cc2[C@H]13)OCO4`, the result in series [1] was inactive.

With `CCC(C)(OC(=O)OCC(Cl)(Cl)Cl)C(=O)O[C@@H]1C(OC)=C[C@]23CCCN2CCc2cc4c(cc2[C@H]13)OCO4` (some centres undefined), the outcome in series [1] was inactive.
